Columns and labels:
Cyclic voltammetry = assay type: physicochemical; conditions: acetonitrile; for ipa/ipc, ratio of anodic to cathodic current / ΔEp, wave potential separation (Epa − Epc): scan rate 100 mV s−1; for E1/2, half wave potential (E1/2 = (Epa + Epc)/2) / Epa, anodic wave potential / Epc, cathodic wave potential: scan rate 100 mV s−1, V vs. Ag/AgCl
Summary of the method: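 Test compound at 0.5 mM in anhydrous acetonitrile with 0.1 M […] as background electrolyte. Three-electrode cell: glassy carbon working, Pt wire counter, Ag/AgCl reference. Scanned from −1.7 to +1.0 V at 100 mV s−1 with a 20 mV E step, 6 cycles per compound, at 25 °C. Half-wave potentials were taken from the voltammograms.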

[1] = Host macrophage cytotoxicity, resazurin assay; assay type: cell-based; conditions: human, PMA-differentiated THP-1 cells (macrophages)

| Structure (SMILES) | ipa/ipc, ratio of anodic to cathodic current (Cyclic voltammetry) | ΔEp, wave potential separation (Epa − Epc) (Cyclic voltammetry) | E1/2, half wave potential (E1/2 = (Epa + Epc)/2) (Cyclic voltammetry) | Epa, anodic wave potential (Cyclic voltammetry) | Epc, cathodic wave potential (Cyclic voltammetry) | IC50 at 72 h [1] |
| --- | --- | --- | --- | --- | --- | --- |
| O=[N+]([O-])c1ccc(/C=N/N=C/c2ccc(Cl)cc2)s1 [3b, (1E,2E)-1-(4-Chlorobenzylidene)-2-[(5-nitrothiophen-2-yl)methylene]hydrazine] | 0.889 | 0.22 V | −0.85 V | −0.74 V | −0.96 V | – |
| O=[N+]([O-])c1ccc(/C=N/N=C/c2ccc(Br)cc2)s1 [4b, (1E,2E)-1-(4-Bromobenzylidene)-2-[(5-nitrothiophen-2-yl)methylene]hydrazine] | 0.961 | 0.24 V | −0.92 V | −0.80 V | −1.04 V | – |
| Cc1ccc(/C=N/N=C/c2ccc([N+](=O)[O-])s2)cc1 [5b, (1E,2E)-1-(4-Methylbenzylidene)-2-[(5-nitrothiophen-2-yl)methylene]hydrazine] | 1.000 | 0.24 V | −0.90 V | −0.78 V | −1.02 V | – |
| COc1ccc(/C=N/N=C/c2ccc([N+](=O)[O-])s2)cc1 [6b, (1E,2E)-1-(4-Methoxybenzylidene)-2-[(5-nitrothiophen-2-yl)methylene]hydrazine] | 0.990 | 0.24 V | −0.92 V | −0.80 V | −1.04 V | – |
| O=[N+]([O-])c1ccc(/C=N/N=C/c2ccc(O)cc2)o1 [8a, 4-{(E)-{(E)-[(5-Nitrofuran-2-yl)methylene]hydrazono}methyl}phenol] | 0.943 | 0.26 V | −0.95 V | −0.82 V | −1.08 V | – |
| O=[N+]([O-])c1ccc(/C=N/N=C/c2ccc([N+](=O)[O-])s2)cc1 [9b, (1E,2E)-1-(4-Nitrobenzylidene)-2-[(5-nitrothiophen-2-yl)methylene]hydrazine] | 0.951 | 0.24 V | −0.94 V | −0.82 V | −1.06 V | – |
| O=C(Cn1ccnc1[N+](=O)[O-])NCc1ccccc1 [Bzn, benznidazole, reference compound] | – | – | – | – | – | > 100 µM |
| O=Cc1ccc([N+](=O)[O-])o1 [NFA, 5-nitro-2-furaldehyde, reference compound] | 0.967 | 0.28 V | −0.88 V | −0.74 V | −1.02 V | – |
| NC(=O)N/N=C/c1ccc([N+](=O)[O-])o1 [NFZ, nitrofurazone, reference compound] | – | – | – | – | – | > 100 µM |
| O=Cc1ccc([N+](=O)[O-])s1 [NTA, 5-nitrothiophene-2-carboxaldehyde, reference compound] | 0.755 | 0.20 V | −0.96 V | −0.86 V | −1.06 V | – |
